Screening data from PubChem BioAssay.
FN deposition inh = fibronectin deposition inhibition. 350,000 compounds, 0.086% hits. AID 743247. inhibition, % at 12.6 µM. AH1F fibroblasts, Alexa488-fibronectin deposition fluorescence, overnight;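 active = mean inhibition across replicates of 30% or more, regardless of how many single replicates reach that level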;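 also: positive control wells lacked labelled fibronectin entirely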
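Test system: AH1F fibroblast monolayer depositing Alexa488-labelled fibronectin into matrix. Input: 10000 cells per well. Technique: fluorescence, ex 485 nm, em 525 nm. Buffer or medium: DMEM plus 2% serum, read in PBS. Timing: 1 h cell adhesion before compound, then overnight fibronectin incubation. Compound: single dose, pinned. Read-out basis: inhibition from reduced deposited-fibronectin fluorescence.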
SR-BI DiI inh = blocks mouse SR-BI lipid uptake from DiI-HDL | Q61009 | ldlA[mSR-BI] CHO cells, DiI-HDL uptake fluorescence, 3 h | inhibition, % at 12.5 µM | 320,000 compounds, 0.96% hits;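 active = mean replicate inhibition of at least 70% and a set share of replicates each scoring 70 or more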;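 also: 0% = median of neutral control wells and 100% = median of positive control wells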
Target sequence (Q61009 whole entry, looked up): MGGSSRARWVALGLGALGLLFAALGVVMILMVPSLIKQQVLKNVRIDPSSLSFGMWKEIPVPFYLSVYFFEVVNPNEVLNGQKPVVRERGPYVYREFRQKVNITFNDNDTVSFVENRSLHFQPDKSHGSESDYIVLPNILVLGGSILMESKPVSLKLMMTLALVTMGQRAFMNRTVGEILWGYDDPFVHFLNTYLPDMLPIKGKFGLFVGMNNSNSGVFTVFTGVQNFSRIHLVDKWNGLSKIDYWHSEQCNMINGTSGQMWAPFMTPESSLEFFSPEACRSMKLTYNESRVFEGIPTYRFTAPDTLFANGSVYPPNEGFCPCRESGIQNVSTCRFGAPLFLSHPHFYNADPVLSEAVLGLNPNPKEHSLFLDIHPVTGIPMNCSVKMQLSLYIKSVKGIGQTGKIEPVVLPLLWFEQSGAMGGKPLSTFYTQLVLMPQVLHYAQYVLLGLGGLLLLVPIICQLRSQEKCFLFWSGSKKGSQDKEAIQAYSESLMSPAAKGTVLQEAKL
SR-BI DiI-HDL act = SR-BI HDL lipid transfer activation | CHO ldlA[mSR-BI] cells, DiI-HDL uptake fluorescence, 3 h; 100 = double the neutral-control signal | activation, % at 12.5 µM | 320,000 compounds, 0.096% hits | AID 504775;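 active = mean replicate activation of at least 60% and every replicate at or above 60%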;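 also: 0% = median plate neutral-control signal and 100% = twice that signal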
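material = CHO ldlA[mSR-BI] cells | medium = Ham's F12 with 0.5% BSA, HEPES 25 mM, pH 7.4 | reagent = fluorescent DiI-HDL, 10 µg/mL final | compound dosing = single-point compound dose | incubation = 3 h, 37 °C | measured by = bottom-read fluorescence, 550/595 nm | measure = HDL uptake via cellular fluorescence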
Efflux pump mplx = blocks antifungal efflux pumps in multiplex yeast assay; inhibition, % at 10 µM; S. cerevisiae Candida pump triplex, Nile Red efflux; 330,000 compounds, 0.44% hits;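 active = plate passing quality check with inhibition over a set limit, or well fluorescence over plate mean plus 4 SD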;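 also: Nile Red retained in pooled yeast measured as flow cytometry median fluorescence; 0% = buffer negative control and 100% = Enniatin B positive control; higher means more Nile Red kept so more efflux inhibition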
CaV13 FRET inh = Disruptors of the CACNA1D IQ motif to Ca2+-dependent inactivation inhibitor domain association, primary screening, Förster resonance energy transfer in intact living … | AID 743397 | HEK cells, CFP/YFP FRET ICDI-IQ, plate reader, 10 min; percent FRET-ratio fall versus neutral wells | 340,000 compounds, 0.098% hits | inhibition, % at 12.3 µM;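 active = mean replicate inhibition of at least 30% and at least 1% of replicates passing that level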;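 also: 0% = median of the neutral control wells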
Yeast cmpd fluor = flagged as fluorescent in efflux inhibitor counter-screen | shares compounds with Efflux pump mplx | 1,700 compounds, 4% hits | S. cerevisiae AD/pABC3, compound fluorescence, flow cytometry | AID 588517 | fluorescence ratio to DMSO, % at 10 µM;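 active = fluorescence ratio to DMSO above its plate's cutoff, the plate mean ratio plus 5 SD, cut at about 210% in these data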;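 also: unstained yeast with no Nile Red so the signal is compound autofluorescence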
Mdr1 pump inh = Candida Mdr1 efflux pump inhibition; inhibition, % at 10 µM; 1,700 compounds, 1% hits; shares compounds with Efflux pump mplx; S. cerevisiae AD/CaMDR1, Nile Red efflux, flow cytometry; in the data active = inhibition above about 26%;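 also: 0% = DMSO vehicle and 100% = reference inhibitor; higher means more Nile Red retained so more efflux inhibition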
CaCdr2 efflux inh = blocks the Candida albicans Cdr2 efflux pump in yeast | S. cerevisiae AD/CaCDR2, Nile Red retention, flow cytometry | Nile Red retention ratio vs DMSO, % at 10 µM | 1,700 compounds, 4% hits | AID 588520 | shares compounds with Efflux pump mplx; in the data active = Nile Red retention ratio vs DMSO above about 190%;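 also: higher ratio means more blocking of Cdr2 efflux of the dye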
Cdr1 pump inh = blocks the Candida albicans Cdr1 efflux pump in yeast; shares compounds with Efflux pump mplx; 1,700 compounds, 1% hits; S. cerevisiae AD/CaCDR1, Nile Red efflux, flow cytometry; inhibition, % at 10 µM; AID 588522;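 active = inhibition above the screen-wide mean plus twice its standard deviation, cut at about 32% in these data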
DiI quencher = DiI fluorescence quenching in cell-free counter-screen | AC50, µM (top dose mostly 35 µM), inactives show at the top dose activity change, negative = quenching | 470 compounds, 20% hits | shares compounds with SR-BI DiI inh | cell-free DiI-HDL fluorescence quenching, 30 min | AID 540326;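 active = quenching, a falling signal, with AC50 below a set limit tied to the top valid dose, actives reach about 32 µM in these data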
* = called active by the depositor; . = no result shown. Sampled rows, rich in hits. Any-hit rate of the full collection: about 1.2%.

SMILES	FN deposition inh	SR-BI DiI inh	SR-BI DiI-HDL act	Efflux pump mplx	CaV13 FRET inh	others
CC(=NCc1cccnc1)c1c(O)n(-c2ccccc2C)c(=O)[nH]c1=O	.	-20	20	1.8*	-9	Yeast cmpd fluor=103;Mdr1 pump inh=0;CaCdr2 efflux inh=133;Cdr1 pump inh=0
COC(=O)c1cn(C(=O)c2cccc3ccccc23)c2ccccc12	-3	73*	-73	0	-3	DiI quencher=-2%
O=C(O)[C@H]1[C@H](CO)[C@H]2Cn3c(ccc(-c4ccc(F)cc4)c3=O)[C@@H]1N2CC1CCCC1	1	.	.	.	.
COC(=O)c1cn(Cc2ccc(F)cc2)c2ccccc12	.	.	.	.	-6
COc1ccc(NC(=O)C2C3CCC(O3)C2C(=O)O)c(OC)c1 (centres undefined)	7	10	-10	0	-2	DiI quencher=-8%
CCC(=NCc1cccnc1)c1c(O)n(-c2ccccc2C)c(=O)[nH]c1=O	0	-24	24	0	-14
Cc1ccc2c(c1)C1CN(C)CCC1N2C(=O)c1ccc(Br)o1 (centres undefined)	.	-1	1	0.6*	-5	Yeast cmpd fluor=112;Mdr1 pump inh=1;CaCdr2 efflux inh=127;Cdr1 pump inh=0
OC[C@H]1Nc2ccc(C#Cc3cccnc3)cc2[C@H]2NCC[C@H]21	-1	.	.	.	.
CCOC(=O)c1c(-n2c(C)cc(/C=C3\C(=O)NC(=O)N(C)C3=O)c2C)sc2c1CCCC2	-1	18	-18	0	.
O=C1CNC[C@@H]2[C@@H](c3ccc(Br)cc3)[C@@H](CO)N12	-14	.	.	.	.
